How the values were obtained:
[1] = system: S. pyogenes M49 strain 591; test: Bacterial kill assay; type: cell-based, Streptococcus pyogenes; conditions: for Reduction of CFU per milliliter: concentration range 1 to 10 μM, n = 3; for Reduction of CFU per milliliter / Clearance six hours following treatment / Reduction of bacterial counts by scPNA / Reduction of bacterial counts by scPNAs in kill assay: 6 h; for Clearance six hours following treatment: 5 μM or 10 μM; for log CFU reduction: six hours following treatment; for Reduction of bacterial counts by scPNA: 10 μM scPNA, n = 5; for Reduction of bacterial counts by scPNAs in kill assay: up to 5 μM scPNA
Procedure, shortened: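 S. pyogenes overnight cultures diluted in PBS/BHI (7/2) to about 2 × 10^5 CFU/mL. Test compound added to 1–10 μM final, with water as mock. Incubated 6 h at 37°C while rotating at 7 rpm. Dilutions plated on THY agar, and CFU counted after overnight growth at 37°C under 5% CO2/20% O2. Initial screen used two biological replicates; later experiments used at least three.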

[2] = system: gyrA mRNA; type: cell-based, Streptococcus pyogenes; conditions: 2 μM CPP-PNA, 6 h, 10^7 CFU/mL in THY; normalised to 5S RNA gene, 2^-ΔΔct; n = 3
[3] = system: S. pyogenes strain 591 (M49); test: G. mellonella infection model; type: in vivo, Galleria mellonella
Procedure, shortened: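 Wax moth larvae (150–200 mg) injected into the hemocoel, between the last two pro-leg pairs, with 1–3 × 10^6 CFU/larva. Inoculum was grown overnight in THY, washed twice and resuspended in 0.9% NaCl. Test compound (4 nmol/larva) injected 30 min post-infection; 0.9% NaCl served as mock. Survival recorded daily over 7 days.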

[4] = system: S. pyogenes M1 strain AP1; test: Bacterial kill assay, strain AP1; type: cell-based, Streptococcus pyogenes; conditions: 6 h (data not shown; Figure 3B cited)
Procedure, shortened: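 Overnight THY cultures (37°C, 5% CO2/20% O2) diluted in PBS/BHI (7/2) to about 2 × 10^5 CFU/mL. About 10^5 CFU were exposed to CPP-PNA conjugates at 1–10 μM final, with 5 μM used in the isolate comparison; water was the mock. Incubation 6 h at 37°C, rotating at 7 rpm. Viable counts came from plating dilutions on THY agar, compared with the untreated control.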

RQIKIWFQNRRMKWKK [Ant-anti-gyrA PNA]
Reduction of CFU per milliliter [1]: no reduction

RXRRXRRXRRXRXB [(RXR)4XB-anti-gyrA PNA]
gyrA mRNA level relative to mock-treated bacteria [2]: 56% | Effect on larvae survival relative to the other active conjugates ([3]; 4 nmol/larva, 7 days): lower compared with the other conjugates | Clearance six hours following treatment [1]: no clearance was achieved | log CFU reduction ([1]; 5 μM): three | log CFU reduction ([1]; 10 μM): four

KKKKKKKK [K8-anti-gyrA scPNA]
Reduction of bacterial counts by scPNA [1]: significant reduction | Reduction of bacterial counts by scPNAs in kill assay [1]: did not lead to the reduction of bacterial counts

LLIILRRRIRKQAHAHSK [mVE-cadherin-anti-gyrA PNA]
Reduction of CFU per milliliter [1]: no reduction

C[C@H]1COc2c(N3CCN(C)CC3)c(F)cc3c(=O)c(C(=O)O)cn1c23 [levofloxacin, reference compound]
Survival of infected larvae ([3]; 1 μg levofloxacin alone, untreated infected larvae 20%, n = 30 larvae per group): 46%

Dansyl-G-C-ELALE LALEALEAALELA [ELA-anti-gyrA PNA]
Reduction of CFU per milliliter [1]: no reduction

KKKKKKKK [K8-anti-gyrA PNA]
Antimicrobial effect in AP1 [4]: did not show any antimicrobial effect | gyrA mRNA level relative to mock-treated bacteria [2]: 60% | Clearance six hours following treatment [1]: no clearance was achieved | log CFU reduction ([1]; 5 μM): three | log CFU reduction ([1]; 10 μM): four

RXRRXRRXRRXRXB [(RXR)4XB-anti-gyrA scPNA]
Reduction of bacterial counts by scPNA [1]: significant reduction | Reduction of bacterial counts by scPNAs in kill assay [1]: did not lead to the reduction of bacterial counts
